Measured values from article PMC12278818 (RSC Advances, 2025).
pIC50: −log10 of the molar value.

How the values were obtained:
[1] = tested on: mouse macrophage cell line (RAW 264.7); conditions: RAW 264.7, 48 h, MTT
InhA enzyme = InhA enzyme (Mycobacterium tuberculosis, UniProt P9WGR1); assay: InhA enzyme inhibition assay; type: biochemical, M. tuberculosis; conditions: for inhibition at 50 µM: read-out: % inhibition InhA at 50 μM of inhibitor
A549 cell line = assay: MTT-based cytotoxicity on lung cancer cell line; set-up: species or system human
Procedure, shortened: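 A549 lung cancer cells were exposed to test compounds for 24 h, with cisplatin as the reference. Viability was measured by MTT: viable cells reduce the dye to formazan crystals, which are dissolved in solvent and read at 570 nm. IC50 is the half-maximal inhibitory concentration.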

[2] = tested on: Mycobacterium tuberculosis H37Rv; assay: Microplate alamar blue assay; type: cell-based; conditions: MABA, 7 days, unit as printed mg mL^−1

Chain of InhA enzyme (P9WGR1 whole entry, looked up): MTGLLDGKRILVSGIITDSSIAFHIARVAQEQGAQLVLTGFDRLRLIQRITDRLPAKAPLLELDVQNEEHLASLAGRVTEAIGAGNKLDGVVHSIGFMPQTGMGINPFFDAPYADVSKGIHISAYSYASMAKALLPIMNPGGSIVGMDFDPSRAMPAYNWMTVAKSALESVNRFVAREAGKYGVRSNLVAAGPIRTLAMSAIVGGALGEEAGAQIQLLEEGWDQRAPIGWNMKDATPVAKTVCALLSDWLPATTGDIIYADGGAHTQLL

## COc1cccc(-c2cc(-c3ccc(-n4cccc4)cc3)nc(N)n2)c1O [Compound 4u, 2-(6-(4-(1H-Pyrrol-1-yl)phenyl)-2-aminopyrimidin-4-yl)-6-methoxyphenol]
[1]
  % Toxicity at 25 μg mL^−1: 19.10%
InhA enzyme; 50 μM inhibitor
  % inhibition InhA at 50 μM of inhibitor: no inhibition
InhA enzyme
  inhibition at 50 µM: < 5%

## COc1ccc(-c2cc(-c3ccc(-n4cccc4)cc3)nc(N)n2)c(OC)c1 [Compound 4c, 4-(4-(1H-Pyrrol-1-yl)phenyl)-6-(2,4-dimethoxyphenyl)pyrimidin-2-amine]
A549 cell line; Homo sapiens, A549
  pIC50: 4.26
[1]
  % Toxicity at 25 μg mL^−1: 25.80%
InhA enzyme
  inhibition at 50 µM: 16%

## CC(C)c1ccc(C=CC(=O)c2ccc(-n3cccc3)cc2)cc1 [Compound 3k, 1-(4-(1H-Pyrrol-1-yl)phenyl)-3-(4-isopropylphenyl)prop-2-en-1-one]
[1]
  % Toxicity at 25 μg mL^−1: 30.1%
InhA enzyme
  inhibition at 50 µM: 36%

## O=C(C=Cc1cccs1)c1ccc(-n2cccc2)cc1 [Compound 3l, 1-(4-(1H-Pyrrol-1-yl)phenyl)-3-(thiophen-2-yl)prop-2-en-1-one]
[1]
  % Toxicity at 25 μg mL^−1: 26.6%
InhA enzyme
  inhibition at 50 µM: 36%

## 4-(4-(1H-Pyrrol-1-yl)phenyl)-6-(furan-3-yl)pyrimidin-2-amine [Compound 4b]
[2]
  MIC values: 25 mg/mL

## Nc1nc(-c2ccc(-n3cccc3)cc2)cc(-c2ccc(Cl)cc2Cl)n1 [Compound 4h, 4-(4-(1H-Pyrrol-1-yl)phenyl)-6-(2,4-dichlorophenyl)pyrimidin-2-amine]
A549 cell line; Homo sapiens, A549
  pIC50: 3.98
[1]
  % Toxicity at 25 μg mL^−1: 26.80%
InhA enzyme
  inhibition at 50 µM: < 5%

## 1-(4-(1H-Pyrrol-1-yl)phenyl)-6-phenylhexa-2,5-dien-1-one [Compound 3r]
[2]
  MIC values: >25 mg/mL

## N.N.[Cl][Pt][Cl] [Cisplatin, reference compound]
A549 cell line; A549, MTT
  pIC50: 5.00

## 1-(4-(1H-Pyrrol-1-yl)phenyl)-6-(4-(dimethyl amino)phenyl)hexa-2,5-dien-1-one [Compound 3v]
[2]
  MIC values: 25 mg/mL

## COc1ccc(-c2cc(-c3ccc(-n4cccc4)cc3)nc(N)n2)cc1 [Compound 4g, 4-(4-(1H-Pyrrol-1-yl)phenyl)-6-(4-methoxyphenyl)pyrimidin-2-amine]
A549 cell line; Homo sapiens, A549
  pIC50: 4.31
[1]
  % Toxicity at 25 μg mL^−1: 19.09%
InhA enzyme
  inhibition at 50 µM: 36%

## CC(C)c1ccc(-c2cc(-c3ccc(-n4cccc4)cc3)nc(N)n2)cc1 [Compound 4k, 4-(4-(1H-Pyrrol-1-yl)phenyl)-6-(4-isopropylphenyl)pyrimidin-2-amine]
A549 cell line; Homo sapiens, A549
  pIC50: 3.91
[1]
  % Toxicity at 25 μg mL^−1: 28.90%
InhA enzyme
  inhibition at 50 µM: 10%
